Test results published in article PMC4360665 (CPT: Pharmacometrics & Systems Pharmacology, 2015).
Where “and” joins values, the source holds several entries; their conditions need not be identical. Equal entries are not always repeated. Where two headings read alike, the source gives them in different places.

How the values were obtained:
[1] = tested on: CYP3A; type: in vitro ADME, human; settings: ketoconazole at 1 µM; nine individual pediatric liver microsomes aged 1 month to 4 years; mean ± SD
Outline: (§1)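 Substrate depletion of the test compound in nine individual pediatric liver microsomes in 100 mM potassium phosphate (pH 7.4) at 37°C, with and without CYP-selective inhibitor (1 µM; ketoconazole for CYP3A, montelukast for CYP2C8). NADPH regenerating system starts the reaction (t=0). Serial aliquots are extracted with methanol/ZnSO4 plus internal standard and analysed by online SPE-LC-MS/MS. kel comes from the log %-remaining vs time slope. % contribution is calculated from kel with and without inhibitor.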

[2] = target: recombinant CYP3A7 (Homo sapiens, UniProt P24462); test: Substrate depletion assay with recombinant CYP3A7; type: in vitro ADME
Chain of recombinant CYP3A7 (P24462 whole entry): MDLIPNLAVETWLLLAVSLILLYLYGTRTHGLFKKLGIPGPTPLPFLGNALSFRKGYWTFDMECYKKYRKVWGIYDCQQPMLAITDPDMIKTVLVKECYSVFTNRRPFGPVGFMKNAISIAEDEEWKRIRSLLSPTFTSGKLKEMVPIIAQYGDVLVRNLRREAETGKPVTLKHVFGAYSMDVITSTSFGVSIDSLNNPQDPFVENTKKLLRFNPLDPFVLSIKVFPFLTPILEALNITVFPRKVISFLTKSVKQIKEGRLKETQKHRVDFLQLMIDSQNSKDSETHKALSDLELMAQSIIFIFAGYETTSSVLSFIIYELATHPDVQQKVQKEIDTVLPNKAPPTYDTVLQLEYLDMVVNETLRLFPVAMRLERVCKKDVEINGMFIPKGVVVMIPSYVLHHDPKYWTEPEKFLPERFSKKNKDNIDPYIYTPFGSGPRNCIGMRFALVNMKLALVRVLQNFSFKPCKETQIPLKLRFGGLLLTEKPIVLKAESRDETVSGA
Outline: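 Recombinant CYP3A7 (with reductase and cytochrome b5) was brought to 0.4 mg/ml protein with blank microsomes and incubated with sirolimus in 100 mM potassium phosphate, pH 7.4, at 37°C with shaking. NADPH regenerating system started the reaction (t = 0), with aliquots taken at serial times. Sirolimus remaining was measured by on-line SPE–HPLC–MS/MS against an internal standard. The slope of log % remaining versus time was converted to CLint per pmol CYP.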

[3] = target: T1, CYP2C8 (Homo sapiens, UniProt P10632); type: in vitro ADME; settings: montelukast at 1 µM; nine individual pediatric liver microsomes aged 1 month to 4 years; mean ± SD
T1 sequence (P10632 1-490): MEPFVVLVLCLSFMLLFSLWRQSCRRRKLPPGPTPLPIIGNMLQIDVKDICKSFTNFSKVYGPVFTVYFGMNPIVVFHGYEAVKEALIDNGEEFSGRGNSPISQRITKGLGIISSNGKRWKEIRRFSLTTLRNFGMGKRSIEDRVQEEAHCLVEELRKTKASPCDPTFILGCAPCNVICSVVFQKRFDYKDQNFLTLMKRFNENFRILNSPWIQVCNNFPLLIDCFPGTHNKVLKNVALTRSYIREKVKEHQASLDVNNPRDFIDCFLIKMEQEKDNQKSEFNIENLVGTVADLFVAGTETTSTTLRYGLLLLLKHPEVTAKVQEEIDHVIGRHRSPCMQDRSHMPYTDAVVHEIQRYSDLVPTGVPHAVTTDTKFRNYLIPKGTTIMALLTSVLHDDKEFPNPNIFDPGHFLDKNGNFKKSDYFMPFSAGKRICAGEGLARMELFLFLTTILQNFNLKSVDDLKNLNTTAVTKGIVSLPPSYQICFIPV
Outline: as §1

[4] = type: in vivo, human; settings: for Mean sirolimus oral clearance: allometrically scaled (0.75, 70 kg)
Outline: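 Oral dosing began at 0.8 mg/m2 twice daily, then adjusted to trough targets of 10 to 15 ng/ml. Concentrations were drawn at 8–14 days, then every 2 weeks (LLOQ 1.0 ng/ml). First-4-week samples (1–3 per patient) fed a Bayesian one-compartment estimator with pediatric neurofibromatosis priors, estimating clearance only. Clearances were scaled allometrically (exponent 0.75, 70 kg), and an Emax fit against age gave CLmatured and Age50.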

[5] = tested on: P-glycoprotein (MDR1/ABCB1); settings: cited from earlier work

- % of Contribution of CYP3A to sirolimus metabolism [1]: 95.8% and 95.8±4.8%
- fold lower CLint of CYP3A7 than reported CYP3A4 activity ([2]; CYP3A4 value from ref 17): 30 fold
- fold lower CLint of CYP3A7 than reported CYP3A5 activity ([2]; CYP3A5 value from ref 17): 13 fold
- CLint for recombinant CYP3A7 ([2]; substrate depletion, 37°C, pH 7.4): 0.30 µl/min/pmol CYP protein
- % of Contribution of CYP2C8 to sirolimus metabolism [3]: less than 10% and 8.5±4.3%
- Mean sirolimus oral clearance ([4]; age group 1 year (≥1, <2), n=5): 17 ± 4 L/h
- Mean sirolimus oral clearance ([4]; age group 1–8 months (<1), n=9): 11 ± 3 L/h
- Mean sirolimus oral clearance ([4]; age group 2 years (≥2, <3), n=3): 21 ± 3 L/h
- Mean sirolimus oral clearance ([4]; age group 3–18 years (≥3), n=27): 18 ± 6 L/h
- Observed CLmatured ([4]; clinical clearance estimates, patients 1 months to 3 years, n = 20, Emax model): 19.4 ± 2.2 L/h/70 kg
Compound: CO[C@H]1C[C@@H]2CC[C@@H](C)[C@@](O)(O2)C(=O)C(=O)N2CCCC[C@H]2C(=O)O[C@H]([C@H](C)C[C@@H]2CC[C@@H](O)[C@H](OC)C2)CC(=O)[C@H](C)/C=C(\C)[C@@H](O)[C@@H](OC)C(=O)[C@H](C)C[C@H](C)/C=C/C=C/C=C/1C [sirolimus]
- substrate of P-glycoprotein (MDR1/ABCB1) [5]: substrate
